ChEMBL document CHEMBL5724801, “EUbOPEN Chemogenomics Library - Multiplex” (2024)
“And” between values parts separate entries of the source, which are not always exact repeats. Equal values may be shown once.

Test system: U2OS
Experiment: Multiplex assay against U2OS
Format: toxicity, cell-based
Conditions: human
Summary of the method: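 Imaging took place on a CQ1 microscope at 37°C and 5% CO2 once compound had been added to live cells stained at seeding with Hoechst33342, BioTracker Green Microtubule Cytoskeleton Dye, MitoTracker Red and Annexin V Alexa Fluor 680. CellPathfinder machine-learning gating classed cells as Hoechst high-intensity objects or normal cells, classed normal cells as having healthy, pyknosed or fragmented nuclei, and classed pyknosed cells as mitotic or apoptotic. Tubulin, mitochondrial-mass and membrane-permeability phenotypes are per cents of the healthy-nucleus cells.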

[1] = 12 h, 1 µM, compound concentration 1 uM
[2] = 12 h, 10 µM, compound concentration 10 uM
[3] = 24 h, 1 µM, compound concentration 1 uM
[4] = 24 h, 10 µM, compound concentration 10 uM
[5] = 48 h, 1 µM, compound concentration 1 uM
[6] = 48 h, 10 µM, compound concentration 10 uM

In the case of `CC(C)(c1ccc(O)cc1)c1ccc(O)cc1` [BISPHENOL A], the “Population Apoptotic (%)” value [1] is reported as 38.24% and 39.39%, the “Population Fragmented Nuclei (%)” value [1] is reported as 2.9% and 4.3% and the “Population Healthy Nuclei (%)” value [1] is reported as 88.13% and 77.96%. The “Population Hoechst High Intensity Objects (%)” value [1] was 0%, the “Population Membrane Permeable-Phenotype (%)” value [1] was 0.3% and 2.76% and the “Population Mitochondria Different-Phenotype (%)” value [1] was 0.3% and 6.21%. The “Population Mitotic Cells (%)” value [1] was 61.76% and 60.61%, the “Population Normal (%)” value [1] was 100% and the “Population Pyknosed Nuclei (%)” value [1] was 8.97% and 17.74%. The “Population Tubulin-Different-Phenotype (%)” value [1] was 0.9% and 0.69%, the “Total Cell Count” value [1] was 379 and 186 and the “Population Apoptotic (%)” value [2] was 50% and 47.62%. For the same molecule, the “Population Fragmented Nuclei (%)” value [2] was 2.17% and 6.45%, the “Population Healthy Nuclei (%)” value [2] was 87.31% and 80% and the “Population Hoechst High Intensity Objects (%)” value [2] was 0%. The “Population Membrane Permeable-Phenotype (%)” value [2] was 0.71% and 4.03%, the “Population Mitochondria Different-Phenotype (%)” value [2] was 0.35% and 6.45% and the “Population Mitotic Cells (%)” value [2] was 50% and 52.38%. The “Population Normal (%)” value [2] was 100%, the “Population Pyknosed Nuclei (%)” value [2] was 10.53% and 13.55% and the “Population Tubulin-Different-Phenotype (%)” value [2] was 1.42% and 0%. For the same molecule, the “Total Cell Count” value [2] was 323 and 155, the “Population Apoptotic (%)” value [3] was 49.02% and 57.14% and the “Population Fragmented Nuclei (%)” value [3] was 2% and 2.2%. The “Population Healthy Nuclei (%)” value [3] was 87.82% and 85.46%, the “Population Hoechst High Intensity Objects (%)” value [3] was 0% and the “Population Membrane Permeable-Phenotype (%)” value [3] was 1.59% and 3.61%. For the same molecule, the “Population Mitochondria Different-Phenotype (%)” value [3] was 0% and 5.67%, the “Population Mitotic Cells (%)” value [3] was 50.98% and 42.86% and the “Population Normal (%)” value [3] was 100%. For the same molecule, the “Population Pyknosed Nuclei (%)” value [3] was 10.18% and 12.33%, the “Population Tubulin-Different-Phenotype (%)” value [3] was 0.68% and 0% and the “Total Cell Count” value [3] was 501 and 227. For the same molecule, the “Population Apoptotic (%)” value [4] was 38.3% and 22.58%, the “Population Fragmented Nuclei (%)” value [4] was 2.34% and 3.03% and the “Population Healthy Nuclei (%)” value [4] was 86.68% and 81.31%. The “Population Hoechst High Intensity Objects (%)” value [4] was 0%, the “Population Membrane Permeable-Phenotype (%)” value [4] was 0.54% and 5.59% and the “Population Mitochondria Different-Phenotype (%)” value [4] was 0.81% and 6.21%. The “Population Mitotic Cells (%)” value [4] was 61.7% and 77.42%, the “Population Normal (%)” value [4] was 100% and the “Population Pyknosed Nuclei (%)” value [4] was 10.98% and 15.66%. The “Population Tubulin-Different-Phenotype (%)” value [4] was 0.54% and 0.62%, the “Total Cell Count” value [4] was 428 and 198 and the “Population Apoptotic (%)” value [5] was 38.64% and 58.54%. The “Population Fragmented Nuclei (%)” value [5] was 3.22% and 4.97%, the “Population Healthy Nuclei (%)” value [5] was 87.66% and 84.29% and the “Population Hoechst High Intensity Objects (%)” value [5] was 0%. The “Population Membrane Permeable-Phenotype (%)” value [5] was 0.36% and 2.17%, the “Population Mitochondria Different-Phenotype (%)” value [5] was 0.24% and 4.66% and the “Population Mitotic Cells (%)” value [5] was 61.36% and 41.46%. The “Population Normal (%)” value [5] was 100%, the “Population Pyknosed Nuclei (%)” value [5] was 9.13% and 10.73% and the “Population Tubulin-Different-Phenotype (%)” value [5] was 0.47% and 0%. The “Total Cell Count” value [5] was 964 and 382, the “Population Apoptotic (%)” value [6] was 36.49% and 60% and the “Population Fragmented Nuclei (%)” value [6] was 2.4% and 2.31%. For the same molecule, the “Population Healthy Nuclei (%)” value [6] was 88.73% and 86.13%, the “Population Hoechst High Intensity Objects (%)” value [6] was 0% and the “Population Membrane Permeable-Phenotype (%)” value [6] was 1.22% and 3.02%. The “Population Mitochondria Different-Phenotype (%)” value [6] was 0.27% and 2.68%, the “Population Mitotic Cells (%)” value [6] was 63.51% and 40% and the “Population Normal (%)” value [6] was 100%. The “Population Pyknosed Nuclei (%)” value [6] was 8.87% and 11.56%, the “Population Tubulin-Different-Phenotype (%)” value [6] was 0.68% and 1.34% and the “Total Cell Count” value [6] was 834 and 346.
`C=CCN1C[C@H](C(=O)N(CCCN(C)C)C(=O)NCC)C[C@@H]2c3cccc4[nH]cc(c34)C[C@H]21` [CABERGOLINE] was tested, and the “Population Apoptotic (%)” value [1] was 86% and 57%, the “Population Fragmented Nuclei (%)” value [1] was 13% and 9% and the “Population Healthy Nuclei (%)” value [1] was 72% and 84%. The “Population Hoechst High Intensity Objects (%)” value [1] was 2% and 3%, the “Population Membrane Permeable-Phenotype (%)” value [1] was 3% and 8% and the “Population Mitochondria Different-Phenotype (%)” value [1] was 1% and 4%. For the same molecule, the “Population Normal (%)” value [1] was 97% and 96%, the “Population Pyknosed Nuclei (%)” value [1] was 13% and 5% and the “Population Tubulin-Different-Phenotype (%)” value [1] was 1% and 5%. For the same molecule, the “Total Cell Count” value [1] was 228 and 129, the “Population Apoptotic (%)” value [2] was 69% and 64% and the “Population Fragmented Nuclei (%)” value [2] was 35% and 17%. For the same molecule, the “Population Healthy Nuclei (%)” value [2] was 52% and 70%, the “Population Hoechst High Intensity Objects (%)” value [2] was 3% and 2% and the “Population Membrane Permeable-Phenotype (%)” value [2] was 15% and 13%. The “Population Mitochondria Different-Phenotype (%)” value [2] was 9% and 21%, the “Population Mitotic Cells (%)” value [2] was 30% and 35% and the “Population Normal (%)” value [2] was 96% and 97%. The “Population Pyknosed Nuclei (%)” value [2] was 11% and 12%, the “Population Tubulin-Different-Phenotype (%)” value [2] was 11% and 9% and the “Total Cell Count” value [2] was 228 and 143. The “Population Apoptotic (%)” value [3] was 82% and 64%, the “Population Fragmented Nuclei (%)” value [3] was 15% and 7% and the “Population Healthy Nuclei (%)” value [3] was 74% and 83%. For the same molecule, the “Population Hoechst High Intensity Objects (%)” value [3] was 3% and 1%, the “Population Membrane Permeable-Phenotype (%)” value [3] was 1% and 9% and the “Population Mitochondria Different-Phenotype (%)” value [3] was 1% and 4%. The “Population Mitotic Cells (%)” value [3] was 17% and 35%, the “Population Normal (%)” value [3] was 96% and 98% and the “Population Pyknosed Nuclei (%)” value [3] was 10% and 8%. For the same molecule, the “Population Tubulin-Different-Phenotype (%)” value [3] was 0% and 6%, the “Total Cell Count” value [3] was 295 and 162 and the “Population Apoptotic (%)” value [4] was 65% and 88%. For the same molecule, the “Population Fragmented Nuclei (%)” value [4] was 33% and 14%, the “Population Healthy Nuclei (%)” value [4] was 54% and 75% and the “Population Hoechst High Intensity Objects (%)” value [4] was 3% and 2%. For the same molecule, the “Population Membrane Permeable-Phenotype (%)” value [4] was 10% and 13%, the “Population Mitochondria Different-Phenotype (%)” value [4] was 5% and 12% and the “Population Normal (%)” value [4] was 96% and 97%. The “Population Pyknosed Nuclei (%)” value [4] was 11% and 10%, the “Population Tubulin-Different-Phenotype (%)” value [4] was 4% and 10% and the “Total Cell Count” value [4] was 228 and 165. For the same molecule, the “Population Apoptotic (%)” value [5] was 88% and 93%, the “Population Fragmented Nuclei (%)” value [5] was 13% and the “Population Healthy Nuclei (%)” value [5] was 77% and 73%. The “Population Hoechst High Intensity Objects (%)” value [5] was 2% and 3%, the “Population Membrane Permeable-Phenotype (%)” value [5] was 5% and 4% and the “Population Mitochondria Different-Phenotype (%)” value [5] was 1% and 4%. The “Population Mitotic Cells (%)” value [5] was 11% and 6%, the “Population Normal (%)” value [5] was 97% and 96% and the “Population Pyknosed Nuclei (%)” value [5] was 8% and 13%. The “Population Tubulin-Different-Phenotype (%)” value [5] was 3%, the “Total Cell Count” value [5] was 405 and 221 and the “Population Apoptotic (%)” value [6] was 86% and 87%. The “Population Fragmented Nuclei (%)” value [6] was 30% and 13%, the “Population Healthy Nuclei (%)” value [6] was 57% and 66% and the “Population Hoechst High Intensity Objects (%)” value [6] was 3% and 4%. For the same molecule, the “Population Membrane Permeable-Phenotype (%)” value [6] was 7% and 9%, the “Population Mitochondria Different-Phenotype (%)” value [6] was 1% and 9% and the “Population Mitotic Cells (%)” value [6] was 13% and 12%. For the same molecule, the “Population Normal (%)” value [6] was 96% and 95%, the “Population Pyknosed Nuclei (%)” value [6] was 12% and 20% and the “Population Tubulin-Different-Phenotype (%)” value [6] was 3% and 5%. The “Total Cell Count” value [6] was 303 and 206.
